What was measured:
[1] = Selectivity index, ratio of IC50 for rat L6 cells to IC50 for chloroquine-resistant Plasmodium falciparum K1; type: toxicity, cell-based; details: read-out: Ratio IC50
Procedure, shortened: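 Ratio of L6 IC50 to K1 IC50. L6 cells: Alamar blue assay after 70 h, 37 °C. K1: [3H]-hypoxanthine incorporation in infected red cells over 48 + 24 h at 37 °C under low O2. IC50s from sigmoidal curves, two independent runs in duplicate.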

[2] = test system: L6; experiment: Cytotoxicity against rat L6 cells after 70 hrs by alamar blue assay; type: cell-based; details: L6, 70 h
Procedure, shortened: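 L6 rat myoblasts, 4000 per well, in RPMI 1640 with 2 mM L-glutamine, HEPES, NaHCO₃ and 10% FBS. Exposed to serial dilutions (DMSO ≤1%) for 70 h at 37 °C in humidified 5% CO₂. Resazurin then added for 2-3 h; fluorescence read at ex 536/em 588 nm. IC50 from sigmoidal curves; two independent runs in duplicate.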

[3] = test system: Leishmania donovani; experiment: Antiprotozoal activity against Leishmania donovani MHOM/SD/62/1S-CL2D axenic amastigotes after 72 hrs; type: functional, organism-based
Procedure, shortened: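 L. donovani axenic amastigotes, adapted from promastigotes and grown in amastigote medium at 37 °C. 6 × 10⁴ parasites per well with 2-fold compound dilutions (DMSO ≤1%), incubated 72 h at 37 °C in humidified 5% CO₂. Growth read by tetrazolium (CellTiter) absorbance at 490 nm. IC50 from a four-parameter dose-response fit. Average of duplicate determinations.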

[4] = test system: Trypanosoma brucei rhodesiense; experiment: Antiprotozoal activity against Trypanosoma brucei rhodesiense STIB900 trypomastigotes after 70 hrs by alamar blue assay; type: functional, organism-based
Procedure, shortened: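 Bloodstream forms, 2000 per well, in MEM with Earle's salts plus 0.2 mM 2-mercaptoethanol, 1 mM pyruvate, 0.5 mM hypoxanthine and 15% heat-inactivated horse serum. Exposed to serial dilutions (DMSO ≤1%) for 70 h at 37 °C in 5% CO₂. Resazurin then added for a further 2-6 h. IC50 from sigmoidal curves; two independent runs in duplicate.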

[5] = test system: Plasmodium falciparum; experiment: Antiprotozoal activity after 48 hrs against chloroquine-resistant Plasmodium falciparum K1 infected erythrocytes by [3H]hypoxanthine uptake; type: functional, organism-based
Procedure, shortened: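 Erythrocytic stages in infected human red cells (hematocrit 1.25%, parasitemia 0.3%) in supplemented RPMI 1640 with Albumax II. Serial dilutions incubated at 37 °C in 93% N2/4% CO2/3% O2. [3H]-hypoxanthine (0.5 µCi/well) added at 48 h, then 24 h more. Incorporation counted by scintillation. IC50 from sigmoidal curves; two independent runs in duplicate.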

[6] = Selectivity index, ratio of IC50 for rat L6 cells to IC50 for Trypanosoma brucei rhodesiense STIB900 trypomastigotes; type: toxicity, cell-based; details: read-out: Ratio IC50
Procedure, shortened: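 Ratio of L6 IC50 to STIB900 IC50. L6 cells: 4000/well in RPMI 1640 with 10% FBS, 70 h at 37 °C. Bloodstream forms: 2000/well in supplemented MEM with 15% horse serum, 70 h at 37 °C. Both read by Alamar blue fluorescence; IC50s from sigmoidal curves, two independent runs in duplicate.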

[7] = Selectivity index, ratio of IC50 for rat L6 cells to IC50 for Leishmania donovani MHOM/SD/62/1S-CL2D axenic amastigotes; type: toxicity, cell-based; details: read-out: Ratio IC50
Procedure, shortened: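 Amastigotes: 6 × 10⁴ parasites/well with 2-fold dilutions, 72 h at 37 °C in 5% CO2. Growth read by tetrazolium CellTiter absorbance at 490 nm; IC50 from a four-parameter dose-response fit.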

N=C(N)c1ccc(OCCCCCOc2ccc(C(=N)N)c(O)c2)cc1O
selectivity ratio [1]: > 151 | IC50 [2]: > 195 µM | IC50 [3]: > 100 µM | IC50 [4]: 7.96 µM | IC50 [5]: 1.29 µM | selectivity ratio [6]: > 24

N=C(N)c1ccc(OCCCCOc2ccc(C(=N)N)cc2[N+](=O)[O-])c([N+](=O)[O-])c1
selectivity ratio [1]: 2380 | IC50 [2]: 42.8 µM | IC50 [3]: 15.1 µM | selectivity ratio [7]: 3 | IC50 [4]: 0.181 µM | IC50 [5]: 0.018 µM | selectivity ratio [6]: 236

CC(C)NC(=N)c1ccc(OCCCCCOc2ccc(C(=N)NC(C)C)c(O)c2)cc1O
selectivity ratio [1]: > 269 | IC50 [2]: > 156 µM | IC50 [3]: > 100 µM | selectivity ratio [7]: 2 | IC50 [4]: 14.7 µM | IC50 [5]: 0.581 µM | selectivity ratio [6]: > 11

N=C(N)c1ccc(OCCCCCOc2ccc(C(=N)N)cc2[N+](=O)[O-])c([N+](=O)[O-])c1
selectivity ratio [1]: 1550 | IC50 [2]: 37.3 µM | IC50 [3]: 11.4 µM | selectivity ratio [7]: 3 | IC50 [4]: 0.098 µM | IC50 [5]: 0.024 µM | selectivity ratio [6]: 381

CC(C)NC(=N)c1ccc(OCCCCCOc2ccc(C(=N)NC(C)C)cc2C(=O)O)c(C(=O)O)c1
IC50 [2]: > 144 µM | IC50 [3]: > 200 µM | IC50 [4]: > 16 µM | IC50 [5]: > 1.6 µM

CC(C)NC(=N)c1ccc(OCCCCCOc2ccc(C(=N)NC(C)C)c(F)c2)cc1F
selectivity ratio [1]: 18700 | IC50 [2]: 131 µM | IC50 [3]: 15 µM | selectivity ratio [7]: 9 | IC50 [4]: 0.259 µM | IC50 [5]: 0.007 µM | selectivity ratio [6]: 506

N/N=C(\N)c1ccc(OCCCCCOc2ccc(/C(N)=N/N)cc2)cc1
selectivity ratio [1]: 99 | IC50 [2]: 139 µM | IC50 [3]: 126 µM | selectivity ratio [7]: 1 | IC50 [4]: 9.67 µM | IC50 [5]: 1.41 µM | selectivity ratio [6]: 14

N=C(N)c1ccc(S(=O)(=O)CCCCCS(=O)(=O)c2ccc(C(=N)N)cc2)cc1
selectivity ratio [1]: > 1780 | IC50 [2]: > 174 µM | IC50 [3]: > 100 µM | selectivity ratio [7]: 2 | IC50 [4]: 28.1 µM | IC50 [5]: 0.098 µM | selectivity ratio [6]: > 6

CC(=N)Nc1ccc(OCCCCCOc2ccc(NC(C)=N)cc2)cc1
selectivity ratio [1]: > 4210 | IC50 [2]: > 202 µM | IC50 [3]: > 100 µM | IC50 [4]: 3.04 µM | IC50 [5]: 0.048 µM | selectivity ratio [6]: > 66

CC(C)NC(=N)c1cccc(OCCCCCOc2cccc(C(=N)NC(C)C)c2)c1
selectivity ratio [1]: > 43800 | IC50 [2]: > 175 µM | IC50 [3]: 15.4 µM | selectivity ratio [7]: > 11 | IC50 [4]: 0.416 µM | IC50 [5]: 0.004 µM | selectivity ratio [6]: > 421

Nc1cc(C2=NCCN2)ccc1OCCCOc1ccc(C2=NCCN2)cc1N
selectivity ratio [1]: > 2390 | IC50 [2]: > 167 µM | IC50 [4]: 0.813 µM | IC50 [5]: 0.07 µM | selectivity ratio [6]: > 205

CC(C)NC(=N)c1cccc(OCCCCCCOc2cccc(C(=N)NC(C)C)c2)c1
selectivity ratio [1]: 17800 | IC50 [2]: 107 µM | IC50 [3]: 11.6 µM | selectivity ratio [7]: 9 | IC50 [4]: 0.258 µM | IC50 [5]: 0.006 µM | selectivity ratio [6]: 415

CCOC(=O)c1cc(C(=N)N)ccc1OCCCCCOc1ccc(C(=N)N)cc1C(N)=O
selectivity ratio [1]: > 11800 | IC50 [2]: > 165 µM | IC50 [3]: 52.1 µM | selectivity ratio [7]: > 3 | IC50 [4]: 0.011 µM | IC50 [5]: 0.014 µM | selectivity ratio [6]: > 15000

N=C(N)c1ccc(OCCCCCOc2ccc(/C(N)=N\O)cc2)cc1
selectivity ratio [1]: 50 | IC50 [2]: 11.6 µM | IC50 [3]: 55.6 µM | selectivity ratio [7]: < 1 | IC50 [4]: 0.289 µM | IC50 [5]: 0.234 µM | selectivity ratio [6]: 40

CNC(=N)c1ccc(OCCCOc2ccc(C(=N)NC)cc2OC)c(OC)c1
selectivity ratio [1]: 276 | IC50 [2]: 177 µM | IC50 [3]: 25.3 µM | selectivity ratio [7]: 7 | IC50 [4]: 0.057 µM | IC50 [5]: 0.641 µM | selectivity ratio [6]: 3100

CC(C)NC(=N)c1cccc(OCCCCOc2cccc(C(=N)NC(C)C)c2)c1
selectivity ratio [1]: > 13200 | IC50 [2]: > 171 µM | IC50 [3]: 19.3 µM | selectivity ratio [7]: > 9 | IC50 [4]: 0.619 µM | IC50 [5]: 0.013 µM | selectivity ratio [6]: > 276

C[C@@H]1CC[C@H]2[C@@H](C)C(=O)O[C@@H]3O[C@@]4(C)CC[C@@H]1[C@]32OO4 [ARTEMISININ]
selectivity ratio [1]: 75000

Oc1cc(OCCCCCOc2ccc(C3=NCCN3)c(O)c2)ccc1C1=NCCN1
selectivity ratio [1]: > 1720 | IC50 [2]: > 169 µM | IC50 [3]: > 100 µM | selectivity ratio [7]: 2 | IC50 [4]: 3.7 µM | IC50 [5]: 0.098 µM | selectivity ratio [6]: > 46

c1cc(OCCCOc2cccc(C3=NCCN3)c2)cc(C2=NCCN2)c1
selectivity ratio [1]: 8 | IC50 [2]: 43.5 µM | IC50 [3]: 30.8 µM | selectivity ratio [7]: 1 | IC50 [4]: 4.3 µM | IC50 [5]: 5.39 µM | selectivity ratio [6]: 10

N=C(N)c1ccc(OCCCOc2ccc(C(=N)N)cc2[N+](=O)[O-])c([N+](=O)[O-])c1
selectivity ratio [1]: 651 | IC50 [2]: 22.8 µM | IC50 [3]: 30.9 µM | selectivity ratio [7]: 0.7 | IC50 [4]: 0.188 µM | IC50 [5]: 0.035 µM | selectivity ratio [6]: 121

CN1CCN=C1c1ccc(OCCCCCOc2ccc(C3=NCCN3C)cc2)cc1
selectivity ratio [1]: > 107 | IC50 [2]: > 176 µM | IC50 [3]: > 100 µM | selectivity ratio [7]: 2 | IC50 [4]: > 19.6 µM | IC50 [5]: 1.65 µM

c1cc(OCCCCOc2cccc(C3=NCCN3)c2)cc(C2=NCCN2)c1
selectivity ratio [1]: > 1730 | IC50 [2]: > 185 µM | IC50 [3]: 39.5 µM | selectivity ratio [7]: > 5 | IC50 [4]: 1.94 µM | IC50 [5]: 0.107 µM | selectivity ratio [6]: > 95

N=C(N)c1ccc(OCCCOc2ccc(C(=O)O)cc2)cc1
selectivity ratio [1]: < 60 | IC50 [2]: 167 µM | IC50 [3]: > 100 µM | selectivity ratio [7]: < 2 | IC50 [4]: > 257 µM | IC50 [5]: > 2.8 µM | selectivity ratio [6]: < 0.6

Fc1cc(OCCCCCOc2ccc(C3=NCCN3)c(F)c2)ccc1C1=NCCN1
selectivity ratio [1]: 43 | IC50 [2]: 23.2 µM | IC50 [3]: 52.6 µM | selectivity ratio [7]: 0.4 | IC50 [4]: 4.46 µM | IC50 [5]: 0.544 µM | selectivity ratio [6]: 5

c1cc(OCCCCCCOc2cccc(C3=NCCN3)c2)cc(C2=NCCN2)c1
selectivity ratio [1]: 4950 | IC50 [2]: 99 µM | IC50 [3]: 21.9 µM | selectivity ratio [7]: 5 | IC50 [4]: 0.875 µM | IC50 [5]: 0.02 µM | selectivity ratio [6]: 113

CC(C)NC(=N)c1cccc(OCCCOc2cccc(C(=N)NC(C)C)c2)c1
selectivity ratio [1]: > 10200 | IC50 [2]: > 183 µM | IC50 [3]: 16.2 µM | selectivity ratio [7]: > 11 | IC50 [4]: 0.543 µM | IC50 [5]: 0.018 µM | selectivity ratio [6]: > 337

N=C(N)c1ccc(OCCCCCOc2ccc(N)cc2)cc1
selectivity ratio [1]: 54 | IC50 [2]: 120 µM | IC50 [3]: > 100 µM | selectivity ratio [7]: 1 | IC50 [4]: 1.31 µM | IC50 [5]: 2.24 µM | selectivity ratio [6]: 91

CCOC(=O)c1cc(C(=N)N)ccc1OCCCCCOc1ccc(C(=N)N)cc1C(=O)OCC
selectivity ratio [1]: > 7240 | IC50 [2]: > 152 µM | IC50 [3]: > 50 µM | IC50 [4]: 12.1 µM | IC50 [5]: 0.021 µM | selectivity ratio [6]: > 13

N=C(N)c1ccc(OCCCCCOc2ccc(C(=N)N)cc2C(=O)O)c(C(=O)O)c1
selectivity ratio [1]: 2 | IC50 [2]: > 165 µM | IC50 [4]: > 18.3 µM | IC50 [5]: 71.8 µM

CCOC(=O)c1cc(C2=NCCN2)ccc1OCCCCCOc1ccc(C2=NCCN2)cc1C(=O)OCC
selectivity ratio [1]: > 5110 | IC50 [2]: > 138 µM | IC50 [3]: 13.6 µM | selectivity ratio [7]: > 10 | IC50 [4]: > 15.3 µM | IC50 [5]: 0.027 µM

c1cc(OCCCCCOc2cccc(C3=NCCN3)c2)cc(C2=NCCN2)c1
selectivity ratio [1]: 4170 | IC50 [2]: 100 µM | IC50 [3]: 22.4 µM | selectivity ratio [7]: 4 | IC50 [4]: 1.49 µM | IC50 [5]: 0.024 µM | selectivity ratio [6]: 67

c1cc(-c2nnn[nH]2)ccc1OCCCCCOc1ccc(-c2nnn[nH]2)cc1
selectivity ratio [1]: > 28 | IC50 [2]: > 229 µM | IC50 [3]: > 100 µM | selectivity ratio [7]: 2 | IC50 [4]: > 229 µM | IC50 [5]: 8.31 µM

O=C(O)c1cc(C2=NCCN2)ccc1OCCCCCOc1ccc(C2=NCCN2)cc1C(=O)O
IC50 [2]: > 151 µM | IC50 [3]: > 200 µM | IC50 [4]: > 16.8 µM | IC50 [5]: > 1.68 µM
